Results as given in ChEMBL document CHEMBL4138104, “Indole carboxylic acid esters of melampomagnolide B are potent anticancer agents against both hematological and solid tumor cells” (Eur J Med Chem, 2017).
Calls of active or inactive are those of the source. The rule behind the calls is not given here.

How the values were obtained:
SR = assay: Growth inhibition of human SR cells incubated for 48 hrs by sulforhodamine B assay; format: functional
Outline: (§1)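 NCI-60 screen run at NCI. Cells grown in RPMI medium with 5% FBS and 2 mM L-glutamine, plated at 5,000–40,000 cells/well, and preincubated 24 h at 37 °C. Time-zero plates were TCA-fixed. Compounds came from DMSO stocks and were tested at five concentrations from 10^-4 to 10^-8 M for 48 h. Cells were then TCA-fixed, stained with 0.4% SRB, and OD read at 515 nm. GI50 is the concentration giving a 50% reduction in net protein increase versus control.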

EKVX = assay: Growth inhibition of human EKVX cells incubated for 48 hrs by sulforhodamine B assay; format: functional
Outline: (§2)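 NCI-60 screen. Compounds were dosed at five concentrations spanning 10^-4 to 10^-8 M for 48 h at 37 °C. Cells were TCA-fixed, stained with 0.4% SRB and read at 515 nm against time-zero and vehicle controls. GI50 is the concentration giving a 50% reduction in net protein increase.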

HOP-62 = assay: Growth inhibition of human HOP62 cells incubated for 48 hrs by sulforhodamine B assay; format: functional; conditions: HOP-62, 48 h; outline: as §2
COLO 205 = assay: Growth inhibition of human COLO205 cells incubated for 48 hrs by sulforhodamine B assay; format: functional; conditions: COLO 205, 48 h; outline: as §2
HCC 2998 = assay: Growth inhibition of human HCC2998 cells incubated for 48 hrs by sulforhodamine B assay; format: functional; conditions: HCC 2998, 48 h; outline: as §2
SNB-75 = assay: Growth inhibition of human SNB75 cells incubated for 48 hrs by sulforhodamine B assay; format: functional; conditions: SNB-75, 48 h; outline: as §1
M14 = assay: Growth inhibition of human M14 cells incubated for 48 hrs by sulforhodamine B assay; format: functional; conditions: M14, 48 h; outline: as §2
MDA-MB-435 = assay: Growth inhibition of human MDA-MB-435 cells incubated for 48 hrs by sulforhodamine B assay; format: functional; conditions: MDA-MB-435, 48 h; outline: as §2
SK-MEL-2 = assay: Growth inhibition of human SK-MEL-2 cells incubated for 48 hrs by sulforhodamine B assay; format: functional; conditions: SK-MEL-2, 48 h; outline: as §2
SK-MEL-5 = assay: Growth inhibition of human SK-MEL-5 cells incubated for 48 hrs by sulforhodamine B assay; format: functional; conditions: SK-MEL-5, 48 h; outline: as §2
IGROV-1 = assay: Growth inhibition of human IGROV1 cells incubated for 48 hrs by sulforhodamine B assay; format: functional; conditions: IGROV-1, 48 h; outline: as §2
OVCAR-3 = assay: Growth inhibition of human OVCAR3 cells incubated for 48 hrs by sulforhodamine B assay; format: functional; conditions: OVCAR-3, 48 h; outline: as §2
OVCAR-4 = assay: Growth inhibition of human OVCAR4 cells incubated for 48 hrs by sulforhodamine B assay; format: functional; conditions: OVCAR-4, 48 h; outline: as §2
786-0 = assay: Growth inhibition of human 786-0 cells incubated for 48 hrs by sulforhodamine B assay; format: functional; conditions: 786-0, 48 h; outline: as §2
ACHN = assay: Growth inhibition of human ACHN cells incubated for 48 hrs by sulforhodamine B assay; format: functional; outline: as §2
TK-10 = assay: Growth inhibition of human TK10 cells incubated for 48 hrs by sulforhodamine B assay; format: functional; conditions: TK-10, 48 h; outline: as §1
PC-3 = assay: Growth inhibition of human PC3 cells incubated for 48 hrs by sulforhodamine B assay; format: functional; conditions: PC-3, 48 h; outline: as §2
DU-145 = assay: Growth inhibition of human DU145 cells incubated for 48 hrs by sulforhodamine B assay; format: functional; conditions: DU-145, 48 h; outline: as §2
MDA-MB-231 = assay: Growth inhibition of human MDA-MB-231/ATCC cells incubated for 48 hrs by sulforhodamine B assay; format: functional; conditions: MDA-MB-231, 48 h; outline: as §2
Hs-578T = assay: Growth inhibition of human Hs 578T cells incubated for 48 hrs by sulforhodamine B assay; format: functional; outline: as §2
BT-549 = assay: Growth inhibition of human BT549 cells incubated for 48 hrs by sulforhodamine B assay; format: functional; conditions: BT-549, 48 h; outline: as §2
T47D = assay: Growth inhibition of human T47D cells incubated for 48 hrs by sulforhodamine B assay; format: functional; outline: as §1
MDA-MB-468 = assay: Growth inhibition of human MDA-MB-468 cells incubated for 48 hrs by sulforhodamine B assay; format: functional; conditions: MDA-MB-468, 48 h; outline: as §2
[1] = Induction of apoptosis in AML01 cells isolated from acute myelogenous leukemia patient after 24 hrs by annexin V/7-AAD/propidium iodide staining-based flow cytometric method; format: functional, cell-based; conditions: Homo sapiens, AML01, 24 h
Outline: (§3)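 Primary AML specimens from consenting patients were Ficoll-separated and some were cryopreserved. Cells were held 1 h in serum-free IMDM with 20% BIT 9500, LDL and beta-mercaptoethanol before drug. Drugs were diluted from DMSO stock into PBS, final DMSO ≤0.5%. Dosing was 0.5–10 μM for 24 h. Annexin V/7-AAD flow cytometry scored double-negative (non-apoptotic) cells, normalized to vehicle, in triplicate, and EC50 came from dose-response curves.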

[2] = Induction of apoptosis in AML02 cells isolated from acute myelogenous leukemia patient after 24 hrs by annexin V/7-AAD/propidium iodide staining-based flow cytometric method; format: functional, cell-based; conditions: Homo sapiens; outline: as §3
[3] = Induction of apoptosis in AML03 cells isolated from acute myelogenous leukemia patient after 24 hrs by annexin V/7-AAD/propidium iodide staining-based flow cytometric method; format: functional, cell-based; conditions: Homo sapiens; outline: as §3
[4] = Induction of apoptosis in AML04 cells isolated from acute myelogenous leukemia patient after 24 hrs by annexin V/7-AAD/propidium iodide staining-based flow cytometric method; format: functional, cell-based; conditions: Homo sapiens; outline: as §3
[5] = Potency index, ratio of PTL EC50 to compound EC50 for human M9-ENL1 cells; format: functional
Outline: (§4)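 M9-ENL1 AML cells, derived by MLL-ENL transduction of human blood cells, were plated at 10^6 cells/mL in alpha-MEM with 5% human plasma, 20% FBS, SCF, IL-3, IL-7 and FLT3 ligand. Exposure was 24 h. Non-apoptotic (Annexin V/7-AAD double-negative) fraction was normalized to vehicle, in triplicate, to give EC50. PTL and MMB were run as reference controls.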

[6] = Potency index, ratio of melampomagnolide-B EC50 to compound EC50 for human M9-ENL1 cells; format: functional; outline: as §4
Rattus norvegicus [7] = species: Rattus norvegicus; assay: Induction of necrosis in rat 9LSF cells at 20 uM after 48 hrs by microscopic analysis; format: functional, cell-based
Outline: (§5)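 Rat 9L-SF gliosarcoma cells were grown in DMEM/F12 with 10% iron-supplemented calf serum at 37 °C under 5% CO2. Treatment was applied to 50% confluent monolayers. Cell detachment and necrosis were scored visually by microscopy.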

Rattus norvegicus [8] = species: Rattus norvegicus; assay: Induction of cell detachment in rat 9LSF cells at 20 uM after 48 hrs by microscopic analysis; format: functional, cell-based; outline: as §5
CAKI-1 = assay: Growth inhibition of human Caki1 cells incubated for 48 hrs by sulforhodamine B assay; format: functional; conditions: CAKI-1, 48 h; outline: as §2
Rattus norvegicus [9] = species: Rattus norvegicus; assay: Inhibition of colony formation of rat 9LSF cells at 5 to 20 uM after 48 hrs by colony formation assay; format: functional
Outline: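 9L-SF cells were seeded in 60 mm dishes to reach 50% confluence (6.65×10^4 cells/cm²) after 24 h. They were treated 48 h with drug serially diluted from DMSO stock (max 0.05% DMSO), then rinsed, trypsinized, counted and seeded in triplicate flasks for colonies. Lethally irradiated (25 Gy) feeders kept density at 2,000 cells/cm². Survival was normalized to control plating efficiency, with three experiments.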

[10] = Solubility of the compound in water; format: physicochemical; conditions: buffer

Structure (SMILES) | GI50 (SR) [µM] | GI50 (EKVX) [µM] | GI50 (HOP-62) [µM] | GI50 (COLO 205) [µM] | GI50 (HCC 2998) [µM] | GI50 (SNB-75) [µM] | GI50 (M14) [µM] | GI50 (MDA-MB-435) [µM] | GI50 (SK-MEL-2) [µM] | GI50 (SK-MEL-5) [µM] | GI50 (IGROV-1) [µM] | GI50 (786-0) [µM] | GI50 (ACHN) [µM] | GI50 (TK-10) [µM] | GI50 (PC-3) [µM] | GI50 (DU-145) [µM] | GI50 (MDA-MB-231) [µM] | GI50 (BT-549) [µM] | GI50 (T47D) [µM] | GI50 (MDA-MB-468) [µM] | also measured
C=C1C(=O)O[C@@H]2[C@H]3O[C@]3(C)CC/C=C(/COC(=O)/C=C/c3c[nH]c4ccccc34)CC[C@@H]12 | 0.27 | 0.23 | 0.82 | 0.22 | 0.27 | 0.17 | 0.22 | 0.22 | 0.2 | 0.2 | 0.22 | 0.22 | 0.2 | 0.27 | 0.32 | 0.39 | 0.17 | 0.17 | 0.2 | 0.19 | GI50 (OVCAR-3): 0.17 µM; GI50 (OVCAR-4): 0.2 µM; GI50 (Hs-578T): 0.35 µM; EC50 [1]: 1.3 µM; EC50 [2]: 0.91 µM; EC50 [3]: 0.32 µM; EC50 [4]: 1 µM; Ratio IC50 [5]: 9; Ratio IC50 [6]: >20; Activity (Rattus norvegicus [7]): Active; Activity (Rattus norvegicus [8]): Active
C=C1C(=O)O[C@@H]2[C@H]3O[C@]3(C)CC/C=C(/COC(=O)c3cc4ccccc4[nH]3)CC[C@@H]12 | 1.08 | – | – | – | 2.14 | 1.01 | 0.81 | 0.76 | 1.92 | 1.26 | – | 0.37 | 0.34 | 1.39 | 1.42 | 1.21 | 1.14 | < 0.01 | < 0.01 | 0.3 | GI50 (CAKI-1): 1.08 µM; EC50 [1]: 3.5 µM; EC50 [2]: 2.7 µM; EC50 [3]: 2.9 µM; EC50 [4]: 2.2 µM; Ratio IC50 [6]: 2 - 20; inhibition (Rattus norvegicus [9]): Active; Activity (Rattus norvegicus [7]): Active; Activity (Rattus norvegicus [8]): Active
CN(C)CC1C(=O)O[C@@H]2[C@H]3O[C@]3(C)CC/C=C(/COC(=O)c3cc4ccccc4[nH]3)CC[C@@H]12.O=C(O)/C=C/C(=O)O (stereo partly specified) | 1.59 | 3.36 | 2.2 | 1.98 | 1.72 | 3.21 | 1.57 | 1.28 | 2.1 | 1.85 | 2.07 | 1.71 | 0.67 | 2.12 | 2.37 | 1.49 | 1.74 | 1.57 | 2.11 | 1.12 | GI50 (OVCAR-3): 0.35 µM; GI50 (OVCAR-4): 1.36 µM; GI50 (CAKI-1): 1.11 µM; GI50 (Hs-578T): 3.03 µM; solubility [10]: Soluble
